According to ChEMBL document CHEMBL1132860 (Bioorg Med Chem Lett, 2000):
pIC50: −log10 of the molar value.

Columns and labels:
Rattus norvegicus [1] = assay: Inhibition of Xylazine (15 mg/kg i.v.) induced loss of righting reflex in rats following i.v. administration.; type: functional; parameters: unit not given here
Rattus norvegicus [2] = assay: Inhibition of clonidine (0.04 mg/kg) induced anti diarrhoeal effects in rats following s.c. administration.; type: functional; parameters: unit not given here
[3] = molecular target: T1, Alpha-2C adrenergic receptor (Homo sapiens, UniProt P18825); assay: biochemical; type: cell-based, CHO
T1 sequence (P18825 whole entry): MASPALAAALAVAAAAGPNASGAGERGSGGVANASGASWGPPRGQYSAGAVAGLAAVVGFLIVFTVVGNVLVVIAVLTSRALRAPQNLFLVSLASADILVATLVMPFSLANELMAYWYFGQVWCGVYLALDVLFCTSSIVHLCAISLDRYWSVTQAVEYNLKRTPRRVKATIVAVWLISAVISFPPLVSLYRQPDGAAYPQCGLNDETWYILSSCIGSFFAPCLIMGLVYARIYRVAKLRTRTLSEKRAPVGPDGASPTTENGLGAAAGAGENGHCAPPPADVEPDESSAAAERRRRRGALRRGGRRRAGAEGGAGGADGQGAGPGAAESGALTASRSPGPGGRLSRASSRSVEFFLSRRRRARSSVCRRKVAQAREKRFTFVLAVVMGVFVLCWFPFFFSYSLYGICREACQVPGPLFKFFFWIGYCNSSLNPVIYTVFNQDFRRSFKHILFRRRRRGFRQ

[4] = molecular target: T2, Alpha-1A adrenergic receptor (Homo sapiens, UniProt P35348); assay: Binding affinity at human Alpha-1A adrenergic receptor in CHO cells uby [3H]prazosin (0.25 nM) displacement.; type: cell-based
T2 sequence (P35348 whole entry): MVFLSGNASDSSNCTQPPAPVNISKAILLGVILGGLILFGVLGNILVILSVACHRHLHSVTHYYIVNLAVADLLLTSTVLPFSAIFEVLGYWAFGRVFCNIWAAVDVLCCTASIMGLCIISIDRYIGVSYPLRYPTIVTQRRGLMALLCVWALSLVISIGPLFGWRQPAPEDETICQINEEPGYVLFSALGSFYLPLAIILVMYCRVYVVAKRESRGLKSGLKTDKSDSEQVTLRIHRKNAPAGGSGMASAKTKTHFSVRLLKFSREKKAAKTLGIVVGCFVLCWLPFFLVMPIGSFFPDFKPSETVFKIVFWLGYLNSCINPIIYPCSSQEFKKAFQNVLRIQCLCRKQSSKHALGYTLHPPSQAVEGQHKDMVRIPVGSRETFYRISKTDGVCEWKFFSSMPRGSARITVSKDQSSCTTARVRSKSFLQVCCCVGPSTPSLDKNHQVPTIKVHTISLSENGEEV

[5] = molecular target: T3, Alpha-2B adrenergic receptor (Homo sapiens, UniProt P18089); assay: Binding affinity at human Alpha-2B adrenergic receptor in CHO cells by [3H]rauwolscine (1 nM) displacement.; type: cell-based
T3 sequence (P18089 whole entry): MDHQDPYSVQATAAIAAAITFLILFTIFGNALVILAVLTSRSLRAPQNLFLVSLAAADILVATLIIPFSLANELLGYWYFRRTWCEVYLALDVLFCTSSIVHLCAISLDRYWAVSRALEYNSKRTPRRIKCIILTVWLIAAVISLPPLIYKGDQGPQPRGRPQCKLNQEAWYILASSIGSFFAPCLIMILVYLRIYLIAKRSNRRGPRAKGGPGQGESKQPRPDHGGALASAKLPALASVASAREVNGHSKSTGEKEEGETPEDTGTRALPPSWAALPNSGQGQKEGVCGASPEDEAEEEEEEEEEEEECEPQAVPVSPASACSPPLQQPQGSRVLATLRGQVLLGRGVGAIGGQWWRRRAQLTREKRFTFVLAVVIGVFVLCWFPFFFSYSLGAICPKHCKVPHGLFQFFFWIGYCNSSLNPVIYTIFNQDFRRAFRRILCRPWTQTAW

[6] = molecular target: T4, Alpha-2A adrenergic receptor (Homo sapiens, UniProt P08913); assay: Binding affinity at human Alpha-2A adrenergic receptor in CHO cells by [3H]rauwolscine (1 nM) displacement.; type: cell-based
T4 sequence (P08913 whole entry): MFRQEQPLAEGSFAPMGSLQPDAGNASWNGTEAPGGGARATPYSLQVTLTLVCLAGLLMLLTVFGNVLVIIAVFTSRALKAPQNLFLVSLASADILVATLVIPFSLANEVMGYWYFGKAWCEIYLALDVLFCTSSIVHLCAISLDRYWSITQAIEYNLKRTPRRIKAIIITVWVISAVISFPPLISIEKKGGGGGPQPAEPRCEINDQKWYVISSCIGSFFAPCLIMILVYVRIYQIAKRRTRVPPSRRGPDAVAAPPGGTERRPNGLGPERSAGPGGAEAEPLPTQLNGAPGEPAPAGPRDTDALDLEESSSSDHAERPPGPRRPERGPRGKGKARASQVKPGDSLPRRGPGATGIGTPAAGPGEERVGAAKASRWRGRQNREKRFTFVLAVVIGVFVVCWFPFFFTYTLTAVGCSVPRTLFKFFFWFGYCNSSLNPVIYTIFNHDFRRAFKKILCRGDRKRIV
Outline: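 Membranes from CHO cells stably expressing the human receptor, with 1 nM [3H]rauwolscine as radioligand. Nonspecific binding was defined with 1 μM oxymethazoline. Compounds were tested over 10^-5 to 10^-11. Inhibition curves were fitted as sigmoids by non-linear regression using polynomials, and pIC50 (−log IC50) was read from the curves.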

COc1cc2nc(C)c(CCN3CCc4oc5ccccc5c4C3)c(=O)n2cc1OC
Activity (Rattus norvegicus [1]): >10 | Activity (Rattus norvegicus [2]): >0.63 | pIC50 [3]: 7.24 | pIC50 [4]: 5.28 | pIC50 [5]: 6.71 | pIC50 [6]: 8.45

Cc1nc2c(Cl)cc(C(F)(F)F)cn2c(=O)c1CCN1CCc2oc3ccccc3c2C1
pIC50 [4]: 5.23 | pIC50 [5]: 8.71 | pIC50 [6]: 8.93

Cc1cc(C)n2c(=O)c(CCN3CCc4oc5ccccc5c4C3)c(C)nc2c1
Activity (Rattus norvegicus [1]): >10 | Activity (Rattus norvegicus [2]): >2.5 | pIC50 [3]: 9.07 | pIC50 [4]: 6.62 | pIC50 [5]: 8.58 | pIC50 [6]: 9.47

Cc1ccc2nc(C)c(CCN3CCc4oc5ccccc5c4C3)c(=O)n2c1
Activity (Rattus norvegicus [1]): 0.16 | Activity (Rattus norvegicus [2]): 0.63 | pIC50 [3]: 8.89 | pIC50 [4]: 6.54 | pIC50 [5]: 8.81 | pIC50 [6]: 9.46

O=c1c(CCN2CCc3oc4ccccc4c3C2)c(Cc2ccccc2)nc2ccccn12
Activity (Rattus norvegicus [1]): >10 | Activity (Rattus norvegicus [2]): >2.5 | pIC50 [3]: 8.57 | pIC50 [4]: 6.69 | pIC50 [5]: 8.38 | pIC50 [6]: 8.66

COc1cccn2c(=O)c(CCN3CCc4oc5ccccc5c4C3)c(C)nc12
Activity (Rattus norvegicus [1]): 0.63 | Activity (Rattus norvegicus [2]): 0.63 | pIC50 [3]: 9.15 | pIC50 [4]: 6.94 | pIC50 [5]: 8.69 | pIC50 [6]: 9.53

Cc1nc2ccc(I)cn2c(=O)c1CCN1CCc2oc3ccccc3c2C1
Activity (Rattus norvegicus [1]): 10 | Activity (Rattus norvegicus [2]): >2.5 | pIC50 [3]: 9.21 | pIC50 [4]: 6.32 | pIC50 [5]: 8.68 | pIC50 [6]: 9.62

Cc1nc2c(O)cccn2c(=O)c1CCN1CCc2oc3ccccc3c2C1
Activity (Rattus norvegicus [1]): 5 | Activity (Rattus norvegicus [2]): 2.5 | pIC50 [3]: 8.79 | pIC50 [4]: 6.61 | pIC50 [5]: 8.76 | pIC50 [6]: 9.16

Cc1nc2cccc(C)n2c(=O)c1CCN1CCc2oc3ccccc3c2C1
Activity (Rattus norvegicus [1]): 0.63 | Activity (Rattus norvegicus [2]): 2.5 | pIC50 [3]: 8.97 | pIC50 [4]: 6.40 | pIC50 [5]: 8.83 | pIC50 [6]: 9.54

Cc1nc2c(Cl)cc(Cl)cn2c(=O)c1CCN1CCc2oc3ccccc3c2C1
Activity (Rattus norvegicus [1]): >10 | Activity (Rattus norvegicus [2]): >2.5 | pIC50 [4]: 5.59 | pIC50 [6]: 9.23

Cc1nc2ccccn2c(=O)c1CCN1CCc2oc3c(Cl)cccc3c2C1
Activity (Rattus norvegicus [1]): 2.5 | Activity (Rattus norvegicus [2]): 0.63 | pIC50 [3]: 8.65 | pIC50 [4]: 6.55 | pIC50 [5]: 8.36 | pIC50 [6]: 9.05

Cc1nc2ccccn2c(=O)c1CCN1CCc2sc3ccccc3c2C1
Activity (Rattus norvegicus [1]): 2.5 | Activity (Rattus norvegicus [2]): 10 | pIC50 [3]: 7.85 | pIC50 [4]: 6.67 | pIC50 [5]: 7.94 | pIC50 [6]: 8.76

Cc1nc2ccc(Br)cn2c(=O)c1CCN1CCc2oc3ccccc3c2C1
Activity (Rattus norvegicus [1]): 0.16 | Activity (Rattus norvegicus [2]): 2.5 | pIC50 [3]: 9.16 | pIC50 [4]: 6.05 | pIC50 [5]: 8.87 | pIC50 [6]: 9.45

Cc1nc2ccccn2c(=O)c1CCN1CCc2oc3ccc(Cl)cc3c2C1
Activity (Rattus norvegicus [1]): 10 | Activity (Rattus norvegicus [2]): >2.5 | pIC50 [3]: 7.56 | pIC50 [5]: 7.10 | pIC50 [6]: 8.41

Cc1nc2ccccn2c(=O)c1CCCN1CCc2oc3ccccc3c2C1
Activity (Rattus norvegicus [1]): >10 | Activity (Rattus norvegicus [2]): >2.5 | pIC50 [3]: 8.18 | pIC50 [4]: 6.09 | pIC50 [5]: 7.97 | pIC50 [6]: 7.99

Cc1ccn2c(=O)c(CCN3CCc4oc5ccccc5c4C3)c(C)nc2c1
Activity (Rattus norvegicus [1]): 0.63 | Activity (Rattus norvegicus [2]): 2.5 | pIC50 [3]: 8.92 | pIC50 [4]: 6.95 | pIC50 [5]: 8.59 | pIC50 [6]: 9.35

Cc1nc2c(C)cccn2c(=O)c1CCN1CCc2oc3ccccc3c2C1
Activity (Rattus norvegicus [1]): 10 | Activity (Rattus norvegicus [2]): 2.5 | pIC50 [3]: 8.88 | pIC50 [4]: 6.16 | pIC50 [5]: 8.67 | pIC50 [6]: 9.22

Cc1nc2ccc(Cl)cn2c(=O)c1CCN1CCc2oc3ccccc3c2C1
Activity (Rattus norvegicus [1]): 0.04 | Activity (Rattus norvegicus [2]): 0.63 | pIC50 [3]: 9.14 | pIC50 [4]: 6.14 | pIC50 [5]: 9.02 | pIC50 [6]: 9.67

c1ccc2c(c1)OCC(C1=NCCN1)O2 (stereo not drawn) [IDAZOXAN]
Activity (Rattus norvegicus [1]): 0.63 | Activity (Rattus norvegicus [2]): 0.63

Cc1nc2ccccn2c(=O)c1CCN1CCc2oc3ccccc3c2C1 [LUSAPERIDONE]
Activity (Rattus norvegicus [1]): 0.04 | Activity (Rattus norvegicus [2]): 0.31 | pIC50 [3]: 8.77 | pIC50 [4]: 6.46 | pIC50 [5]: 8.59 | pIC50 [6]: 9.26

CN1CCN2c3ncccc3Cc3ccccc3C2C1 (stereo not drawn) [MIRTAZAPINE]
Activity (Rattus norvegicus [1]): 2.5 | Activity (Rattus norvegicus [2]): >10 | pIC50 [3]: 6.70
